Data taken from ChEMBL document CHEMBL1148464, “Cytotoxic activity of metal complexes of biogenic polyamines: polynuclear platinum(II) chelates” (J Med Chem, 2004).

Key:
Type in all cases: functional, cell-based
HSC-3 = experiment: Cytotoxic potency against human HSC-3 cell line expressed as inhibitory concentration
Procedure, shortened: (§1)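 Adherent cells grown in high-glucose DMEM with 10% FCS, harvested with trypsin/EDTA. Seeded at 3 × 10^5 cells/mL; drug at 5–150 µM added after 24 h, 37 °C. IC50 derived from 72 h exposure dose-response curves; only effects persisting 3 days after drug removal reported. Trypan blue counts plus MTT and Alamar blue viability readouts, triplicate.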

HeLa = experiment: Cytotoxic potency against human HeLa cell line expressed as inhibitory concentration
Procedure, shortened: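 Monolayers in high-glucose DMEM with 10% FCS, harvested with an EDTA/PBS dissociation medium. Plated at 3 × 10^5 cells/mL, dosed 24 h later with 5–150 µM at 37 °C. IC50 from 72 h dose-response curves, irreversible effects only (3-day drug-free recovery). Measured by Trypan blue exclusion, MTT (570 nm) and Alamar blue (570/600 nm) assays, in triplicate.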

L132 = experiment: Cytotoxic potency against human L-132 cell line expressed as inhibitory concentration; procedure, shortened: as §1
THP-1 = experiment: Cytotoxic potency against human THP-1 cell line expressed as inhibitory concentration
Procedure, shortened: (§2)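 Suspension cultures in RPMI-1640 with 25 mM HEPES and 10% FCS, seeded at 3 × 10^5 cells/mL; drug (5–150 µM) added 24 h later, 37 °C. IC50 taken from dose-response curves after 72 h exposure, counting irreversible effects only (drug washed out, 3 further days). Read-out by Trypan blue exclusion, MTT (4 h, 570 nm) and Alamar blue (8 h, 570/600 nm); triplicate.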

MOLT-3 = experiment: Cytotoxic potency against human MOLT-3 cell line expressed as inhibitory concentration; procedure, shortened: as §2

Q: Which IC50 (HSC-3) does the source give for CARBOPLATIN here?
A: 3000 nM

Q: Which results are given for CISPLATIN?
A: IC50 (HeLa): 2000 nM; IC50 (L132): 2000 nM; IC50 (HSC-3): 7000 nM; IC50 (THP-1): 2000 nM; IC50 (MOLT-3): 4000 nM
